Assay results published in ChEMBL document CHEMBL2146464, “Structure-activity relationship study of nitrosopyrimidines acting as antifungal agents” (Bioorg Med Chem, 2012).
Converted amounts (≈) assume the structure as drawn. The source made the active and inactive calls. The rule behind the calls is not given here.

What was measured:
[1] = tested on: Candida albicans; assay: Antifungal activity against Candida albicans ATCC 10231 assessed as growth inhibition at 31.25 ug/mL after 24 hrs by microplate reader analysis; type: functional; details: ATCC 10231, 24 h, read-out: GI
Summary of the method: (§1)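 96-well RPMI-1640 wells with compound at final 250–0.98 µg/mL (DMSO ≤1%). Inoculum 100 µL, 1–5 × 10³ CFU/mL, 200 µL final. Each well includes growth (DMSO, no compound) and sterility controls. % inhibition = 100 − (CTW−SCW)/(GCW−SCW) × 100, run in duplicate.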

[2] = tested on: Candida tropicalis; assay: Antifungal activity against Candida tropicalis after 48 hrs by NCCLS broth microdilution method; type: functional; details: read-out: MIC100
Summary of the method: (§2)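 Yeast MIC by NCCLS M27-A3 broth microdilution in RPMI-1640 buffered to pH 7.0 with MOPS. Twofold dilutions of 250–0.98 µg/mL, final DMSO ≤1%. Inoculum 1–5 × 10³ CFU/mL. Incubated at 30 °C in a moist dark chamber. Read visually at 48 h. MIC100 is the lowest concentration with no visible growth versus drug-free control.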

[3] = tested on: Cryptococcus neoformans; assay: Antifungal activity against Cryptococcus neoformans ATCC 32264 assessed as growth inhibition at 7.8 ug/mL after 48 hrs by microplate reader analysis; type: functional; details: ATCC 32264, 48 h, read-out: GI
Summary of the method: (§3)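 Microplate growth-inhibition assay in RPMI-1640, compound at final 250–0.98 µg/mL (DMSO ≤1%). Inoculum 1–5 × 10³ CFU/mL. Sterility and DMSO growth controls included. Percent inhibition is computed from blank-corrected OD relative to the growth control, tested in duplicate.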

[4] = tested on: Cryptococcus neoformans; assay: Antifungal activity against Cryptococcus neoformans ATCC 32264 assessed as growth inhibition at 62.5 ug/mL after 48 hrs by microplate reader analysis; type: functional; details: ATCC 32264, 48 h, read-out: GI; summary of the method: as §3
[5] = tested on: Trichophyton mentagrophytes; assay: Antifungal activity against Trichophyton mentagrophytes ATCC 9972 at 0.98 to 250 ug/mL by NCCLS broth microdilution method; type: functional, organism-based
Summary of the method: (§4)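 MIC by broth microdilution per NCCLS M27-A3/M38-A2 in RPMI-1640 buffered to pH 7.0 with MOPS. Twofold dilutions from 250–0.98 µg/mL, final DMSO ≤1%. Inoculum 1–5 × 10³ CFU/mL. Incubated in a moist dark chamber, 30 °C for Aspergillus and 28–30 °C for dermatophytes. Read visually when control growth allowed. Endpoint is the lowest concentration giving total inhibition of visible growth (MIC100).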

[6] = tested on: Candida tropicalis; assay: Antifungal activity against Candida tropicalis assessed as growth inhibition at 31.25 ug/mL by microplate reader analysis; type: functional; details: read-out: GI
[7] = tested on: Cryptococcus neoformans; assay: Antifungal activity against Cryptococcus neoformans ATCC 32264 after 48 hrs by microplate reader analysis; type: functional; details: ATCC 32264, 48 h; summary of the method: as §3
[8] = tested on: Cryptococcus neoformans; assay: Antifungal activity against Cryptococcus neoformans ATCC 32264 assessed as growth inhibition at 125 ug/mL after 48 hrs by microplate reader analysis; type: functional; details: ATCC 32264, 48 h, read-out: GI; summary of the method: as §3
[9] = tested on: Candida albicans; assay: Fungicidal activity against Candida albicans ATCC 10231 at 0.98 to 250 ug/mL after 48 hrs by agar plate dilution method; type: functional, organism-based
Summary of the method: (§5)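 MFC: after the microdilution MIC, material from each clear well was plated onto RPMI-1640 agar buffered with MOPS. Plates incubated at 30 °C and read after 48 h. MFC is the lowest concentration giving total inhibition of visible growth.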

[10] = tested on: Nannizzia gypsea; assay: Antifungal activity against Microsporum gypseum CCC 115 at 0.98 to 250 ug/mL by NCCLS broth microdilution method; type: functional, organism-based; summary of the method: as §4
[11] = Acute toxicity in bony fish assessed as mortality at 38.4 ug/mL after 96 hrs; details: actinopterygii; read-out: Activity
Summary of the method: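 Guppy (Poecilia reticulata) acute static exposure: 10 fish per concentration in 2 L wide-mouthed jars holding the test solution. Compounds were added from […] to give the final concentrations. Dead fish were counted and removed every 24 h, with general condition noted; percentage mortality was scored at 96 h. Two experiments, each in triplicate.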

[12] = tested on: Candida albicans; assay: Antifungal activity against Candida albicans ATCC 10231 assessed as growth inhibition at 7.8 ug/mL after 24 hrs by microplate reader analysis; type: functional; details: ATCC 10231, 24 h, read-out: GI; summary of the method: as §1
[13] = tested on: Candida albicans; assay: Antifungal activity against Candida albicans ATCC 10231 assessed as growth inhibition at 125 ug/mL after 24 hrs by microplate reader analysis; type: functional; details: ATCC 10231, 24 h, read-out: GI; summary of the method: as §1
[14] = tested on: Candida albicans; assay: Antifungal activity against Candida albicans ATCC 10231 after 48 hrs by NCCLS broth microdilution method; type: functional; details: ATCC 10231, 48 h, read-out: MIC100; summary of the method: as §2
[15] = tested on: Candida albicans; assay: Antifungal activity against Candida albicans ATCC 10231 assessed as growth inhibition at 250 ug/mL after 24 hrs by microplate reader analysis; type: functional; details: ATCC 10231, 24 h, read-out: GI; summary of the method: as §1
[16] = tested on: Candida albicans; assay: Antifungal activity against Candida albicans ATCC 10231 after 24 hrs by microplate reader analysis; type: functional; details: ATCC 10231, 24 h; summary of the method: as §1
[17] = tested on: Cryptococcus neoformans; assay: Antifungal activity against Cryptococcus neoformans ATCC 32264 assessed as growth inhibition at 250 ug/mL after 48 hrs by microplate reader analysis; type: functional; details: ATCC 32264, 48 h, read-out: GI; summary of the method: as §3
[18] = tested on: Candida tropicalis; assay: Fungicidal activity against Candida tropicalis at 0.98 to 250 ug/mL after 48 hrs by agar plate dilution method; type: functional, organism-based; summary of the method: as §5
[19] = tested on: Candida tropicalis; assay: Antifungal activity against Candida tropicalis assessed as growth inhibition at 250 ug/mL by microplate reader analysis; type: functional; details: read-out: GI
[20] = tested on: Cryptococcus neoformans; assay: Antifungal activity against Cryptococcus neoformans ATCC 32264 after 48 hrs by NCCLS broth microdilution method; type: functional; details: ATCC 32264, 48 h, read-out: MIC100; summary of the method: as §2
[21] = tested on: Candida tropicalis; assay: Antifungal activity against Candida tropicalis by microplate reader analysis; type: functional
[22] = tested on: Candida tropicalis; assay: Antifungal activity against Candida tropicalis assessed as growth inhibition at 62.5 ug/mL by microplate reader analysis; type: functional; details: read-out: GI
[23] = tested on: Candida albicans; assay: Antifungal activity against Candida albicans ATCC 10231 assessed as growth inhibition at 3.9 ug/mL after 24 hrs by microplate reader analysis; type: functional; details: ATCC 10231, 24 h, read-out: GI; summary of the method: as §1
[24] = tested on: Cryptococcus neoformans; assay: Antifungal activity against Cryptococcus neoformans ATCC 32264 assessed as growth inhibition at 15.6 ug/mL after 48 hrs by microplate reader analysis; type: functional; details: ATCC 32264, 48 h, read-out: GI; summary of the method: as §3
[25] = tested on: Candida tropicalis; assay: Antifungal activity against Candida tropicalis assessed as growth inhibition at 7.8 ug/mL by microplate reader analysis; type: functional; details: read-out: GI
[26] = tested on: Candida tropicalis; assay: Antifungal activity against Candida tropicalis assessed as growth inhibition at 3.9 ug/mL by microplate reader analysis; type: functional; details: read-out: GI
[27] = tested on: Candida albicans; assay: Antifungal activity against Candida albicans ATCC 10231 assessed as growth inhibition at 62.5 ug/mL after 24 hrs by microplate reader analysis; type: functional; details: ATCC 10231, 24 h, read-out: GI; summary of the method: as §1
[28] = tested on: Cryptococcus neoformans; assay: Antifungal activity against Cryptococcus neoformans ATCC 32264 assessed as growth inhibition at 31.25 ug/mL after 48 hrs by microplate reader analysis; type: functional; details: ATCC 32264, 48 h, read-out: GI; summary of the method: as §3
[29] = tested on: Cryptococcus neoformans; assay: Antifungal activity against Cryptococcus neoformans ATCC 32264 assessed as growth inhibition at 3.9 ug/mL after 48 hrs by microplate reader analysis; type: functional; details: ATCC 32264, 48 h, read-out: GI; summary of the method: as §3
[30] = tested on: Cryptococcus neoformans; assay: Fungicidal activity against Cryptococcus neoformans ATCC 32264 after 48 hrs by agar plate dilution method; type: functional; details: ATCC 32264, 48 h; summary of the method: as §5
[31] = tested on: Aspergillus flavus; assay: Antifungal activity against Aspergillus flavus ATCC 9170 at 0.98 to 250 ug/mL by NCCLS broth microdilution method; type: functional, organism-based; summary of the method: as §4
[32] = tested on: Aspergillus niger; assay: Antifungal activity against Aspergillus niger ATCC 9029 at 0.98 to 250 ug/mL by NCCLS broth microdilution method; type: functional, organism-based; summary of the method: as §4
[33] = tested on: Candida albicans; assay: Antifungal activity against Candida albicans ATCC 10231 assessed as growth inhibition at 15.6 ug/mL after 24 hrs by microplate reader analysis; type: functional; details: ATCC 10231, 24 h, read-out: GI; summary of the method: as §1
[34] = tested on: Trichophyton rubrum; assay: Antifungal activity against Trichophyton rubrum CCC 110 at 0.98 to 250 ug/mL by NCCLS broth microdilution method; type: functional, organism-based; summary of the method: as §4
[35] = tested on: Candida tropicalis; assay: Antifungal activity against Candida tropicalis assessed as growth inhibition at 15.6 ug/mL by microplate reader analysis; type: functional; details: read-out: GI
[36] = tested on: Candida tropicalis; assay: Antifungal activity against Candida tropicalis assessed as growth inhibition at 125 ug/mL by microplate reader analysis; type: functional; details: read-out: GI
[37] = tested on: Aspergillus fumigatus; assay: Antifungal activity against Aspergillus fumigatus ATCC 26934 at 0.98 to 250 ug/mL by NCCLS broth microdilution method; type: functional, organism-based; summary of the method: as §4

COc1nc(N)nc(Nc2cccc(Cl)c2)c1N=O
inhibition of growth at 31.25 µg/mL [1]: 91.8% | MIC [2]: 125 µg/mL (≈ 447 µM) | inhibition of growth at 7.8 µg/mL [3]: 74.9% | inhibition of growth at 62.5 µg/mL [4]: 83.7% | Activity [5]: inactive | inhibition of growth at 31.25 µg/mL [6]: 85.2% | MIC50 [7]: 3.9 µg/mL (≈ 13.9 µM) | inhibition of growth at 125 µg/mL [8]: 100% | Activity [9]: inactive | Activity [10]: inactive | mortality at 96 h, 38.4 ug/mL [11]: 0% | inhibition of growth at 7.8 µg/mL [12]: 80.3% | inhibition of growth at 125 µg/mL [13]: 100% | MIC [14]: 125 µg/mL (≈ 447 µM) | inhibition of growth at 250 µg/mL [15]: 100% | MIC50 [16]: 3.9 µg/mL (≈ 13.9 µM) | inhibition of growth at 250 µg/mL [17]: 100% | Activity [18]: inactive | inhibition of growth at 250 µg/mL [19]: 100% | MIC [20]: 125 µg/mL (≈ 447 µM) | MIC50 [21]: 3.9 µg/mL (≈ 13.9 µM) | inhibition of growth at 62.5 µg/mL [22]: 87.9% | inhibition of growth at 3.9 µg/mL [23]: 53.3% | inhibition of growth at 15.6 µg/mL [24]: 80.6% | inhibition of growth at 7.8 µg/mL [25]: 64.5% | inhibition of growth at 3.9 µg/mL [26]: 48.8% | inhibition of growth at 62.5 µg/mL [27]: 92.7% | inhibition of growth at 31.25 µg/mL [28]: 81.3% | inhibition of growth at 3.9 µg/mL [29]: 53.2% | MFC [30]: 250 µg/mL (≈ 894 µM) | Activity [31]: inactive | Activity [32]: inactive | inhibition of growth at 15.6 µg/mL [33]: 86.3% | Activity [34]: inactive | inhibition of growth at 15.6 µg/mL [35]: 75.2% | inhibition of growth at 125 µg/mL [36]: 100% | Activity [37]: inactive
